Reference: ChEMBL document CHEMBL2390929, “New nitric oxide donating 1,2,4-triazole/oxime hybrids: synthesis, investigation of anti-inflammatory, ulceroginic liability and antiproliferative activities” (Bioorg Med Chem, 2013)

What was measured:
Rattus norvegicus [1] = assay: Antiinflammatory activity in albino rat assessed as inhibition of carrageenan-induced paw edema at 0.28 mmol/kg, po after 2 hrs relative to control; format: functional
How it was run: (§1)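 Adult male albino rats (120–140 g), four per group, fasted 24 h with water allowed. Test agent suspended in 0.5% w/v aqueous CMC and given orally at 0.28 mmol/kg; controls received CMC alone. After 30 min, 0.1 mL fresh 1% carrageenan in saline was injected subplantar into the right hind paw and saline into the left. Paw thickness was measured by Vernier caliper; % inhibition = [(VR−VL)control − (VR−VL)treated]/(VR−VL)control ×100. Mean ± SEM, one-way ANOVA.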

[2] = Induction of nitric oxide release in phosphate buffer at pH 7.4 at 0.1 mM after 3 hrs by Griess method in presence of 0.5 mM of N-acetylcysteine; format: physicochemical; details: pH 7.4, 3 h, 100 µM
How it was run: (§2)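 Compound in DMF diluted to final 10^-4 M in 1:1 50 mM phosphate buffer pH 7.4/MeOH with 5×10^-4 M N-acetylcysteine, 37 °C. Aliquot mixed with Griess reagent, 10 min at room temperature, A546 read. Nitrite quantified against sodium nitrite standards (10–80 nmol/mL); NO expressed as mol/mol. n = 4 reaction mixtures per compound.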

[3] = Induction of nitric oxide release in phosphate buffer at pH 7.4 at 0.1 mM after 1 hr by Griess method in presence of 0.5 mM of N-acetylcysteine; format: physicochemical; details: pH 7.4, 1 h, 100 µM; how it was run: as §2
Rattus norvegicus [4] = assay: Antiinflammatory activity in albino rat assessed as inhibition of carrageenan-induced paw edema at 0.28 mmol/kg, po after 1 hr relative to control; format: functional; how it was run: as §1
Rattus norvegicus [5] = assay: Gastrointestinal toxicity in albino rat assessed as ulcer index at 0.28 mmol/kg, po (reference value: 0.60 +/- 0.05); format: organism-based; details: in vivo
Rattus norvegicus [6] = assay: Antiinflammatory activity in albino rat assessed as inhibition of carrageenan-induced paw edema at 0.28 mmol/kg, po after 3 hrs relative to control; format: functional; how it was run: as §1
Rattus norvegicus [7] = assay: Antiinflammatory activity in albino rat assessed as inhibition of carrageenan-induced paw edema at 0.28 mmol/kg, po after 5 hrs relative to control; format: functional; how it was run: as §1
Rattus norvegicus [8] = assay: Antiinflammatory activity in albino rat assessed as inhibition of carrageenan-induced paw edema at 0.28 mmol/kg, po after 4 hrs relative to control; format: functional; how it was run: as §1
[9] = Induction of nitric oxide release in phosphate buffer at pH 7.4 at 0.1 mM after 4 hrs by Griess method in presence of 0.5 mM of N-acetylcysteine; format: physicochemical; details: pH 7.4, 4 h, 100 µM; how it was run: as §2
[10] = Induction of nitric oxide release in phosphate buffer at pH 7.4 at 0.1 mM after 5 hrs by Griess method in presence of 0.5 mM of N-acetylcysteine; format: physicochemical; details: pH 7.4, 5 h, 100 µM; how it was run: as §2
[11] = Induction of nitric oxide release in phosphate buffer at pH 7.4 at 0.1 mM after 6 hrs by Griess method in presence of 0.5 mM of N-acetylcysteine; format: physicochemical; details: pH 7.4, 6 h, 100 µM; how it was run: as §2
[12] = Induction of nitric oxide release in phosphate buffer at pH 7.4 at 0.1 mM after 2 hrs by Griess method in presence of 0.5 mM of N-acetylcysteine; format: physicochemical; details: pH 7.4, 2 h, 100 µM; how it was run: as §2
Rattus norvegicus [13] = assay: Gastrointestinal toxicity in albino rat assessed as histopathological analysis at 0.28 mmol/kg, po using haematoxylin and eosin staining by light microscopic analysis; format: organism-based; details: in vivo
How it was run: (§3)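 Adult male albino rats (120–140 g, Minia University), groups of four, fasted 24 h with water allowed. Oral dose 0.28 mmol/kg suspended in 0.5% aqueous CMC; vehicle-only controls. Gastric sections dewaxed, stained with haematoxylin 5–7 min, differentiated in 1% HCl/70% alcohol, counterstained with 1% eosin 10 min. Cleared in xylene, mounted, examined by light microscopy at ×400.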

Rattus norvegicus [14] = assay: Gastrointestinal toxicity in albino rat assessed as decreased in thickness with marked loss of mucosal membrane at areas of ulceration at 0.28 mmol/kg, po using haematoxylin and eosin staining by light microscopic analysis; format: organism-based; details: in vivo; how it was run: as §3
Rattus norvegicus [15] = assay: Gastrointestinal toxicity in albino rat assessed as severe atrophic gastritis and gland atrophy at 0.28 mmol/kg, po using haematoxylin and eosin staining by light microscopic analysis; format: organism-based; details: in vivo; how it was run: as §3
Rattus norvegicus [16] = assay: Gastrointestinal toxicity in albino rat assessed as apoptotic glandular epithelial cells at 0.28 mmol/kg, po using haematoxylin and eosin staining by light microscopic analysis; format: organism-based, Epithelial cell; details: in vivo; how it was run: as §3
Rattus norvegicus [17] = assay: Gastrointestinal toxicity in albino rat assessed as acute inflammatory cell infiltrating its whole thickness and apparently destroying epithelial lining of gastric pits at 0.28 mmol/kg, po using haematoxylin and eosin staining by light microscopic analysis; format: organism-based, Stomach; details: in vivo; how it was run: as §3
Rattus norvegicus [18] = assay: Gastrointestinal toxicity in albino rat assessed as acute inflammatory cell infiltrating its whole thickness and apparently destroying surface of epithelium at 0.28 mmol/kg, po using haematoxylin and eosin staining by light microscopic analysis; format: organism-based; details: in vivo; how it was run: as §3
Rattus norvegicus [19] = assay: Gastrointestinal toxicity in albino rat assessed as capillary vasodilatation associated with accumulation of edema fluid in lamina propria at 0.28 mmol/kg, po using haematoxylin and eosin staining by light microscopic analysis; format: organism-based; details: in vivo; how it was run: as §3

Row | SMILES | inhibition in vivo at 280 µmol/kg (Rattus norvegicus [1]) [%] | Activity [2] [mol/mol] | Activity [3] [mol/mol] | inhibition in vivo at 280 µmol/kg (Rattus norvegicus [4]) [%] | UI (Rattus norvegicus [5]) | inhibition in vivo at 280 µmol/kg (Rattus norvegicus [6]) [%] | inhibition in vivo at 280 µmol/kg (Rattus norvegicus [7]) [%] | inhibition in vivo at 280 µmol/kg (Rattus norvegicus [8]) [%] | Activity [9] [mol/mol] | Activity [10] [mol/mol] | Activity [11] [mol/mol] | Activity [12] [mol/mol] | Activity (Rattus norvegicus [13]) | Activity (Rattus norvegicus [14]) | Activity (Rattus norvegicus [15]) | Activity (Rattus norvegicus [16]) | Activity (Rattus norvegicus [17]) | Activity (Rattus norvegicus [18]) | Activity (Rattus norvegicus [19])
1 | CCn1c(SC/C(=N/O)c2ccccc2)nnc1-c1cc(OC)c(OC)c(OC)c1 | 67 | 0.12 | 0.11 | 63 | 3.66 | 69 | 74 | 79 | 0.21 | 0.18 | 0.14 | 0.12 |  |  |  |  |  |  | 
2 | C=CCn1c(SCC(=O)c2ccccc2)nnc1-c1ccc(OC)c(OC)c1 | 63 |  |  | 61 | 4.26 | 64 | 62 | 72 |  |  |  |  |  |  |  |  |  |  | 
3 | CCn1c(SCC(=O)c2ccccc2)nnc1-c1ccccc1 | 55 |  |  | 52 | 4.49 | 61 | 51 | 63 |  |  |  |  |  |  |  |  |  |  | 
4 | CCn1c(SCC(=O)c2ccccc2)nnc1-c1ccc(OC)cc1 | 60 |  |  | 53 | 6.59 | 67 | 61 | 70 |  |  |  |  |  |  |  |  |  |  | 
5 | CCn1c(SC/C(=N/O)c2ccccc2)nnc1-c1ccc(OC)cc1 | 72 | 0.14 | 0.08 | 69 | 2.53 | 75 | 71 | 78 | 0.19 | 0.14 | 0.12 | 0.11 |  |  |  |  |  |  | 
6 | CCn1c(SCC(=O)c2ccccc2)nnc1-c1ccc(OC)c(OC)c1 | 55 |  |  | 42 | 7.36 | 61 | 69 | 73 |  |  |  |  | Non-toxic |  |  |  |  |  | 
7 | C=CCn1c(SCC(=O)c2ccccc2)nnc1-c1cc(OC)c(OC)c(OC)c1 | 62 |  |  | 49 | 6.39 | 66 | 60 | 66 |  |  |  |  |  |  |  |  |  |  | 
8 | COc1cc(-c2nnc(SCC(=O)c3ccccc3)n2-c2ccccc2)cc(OC)c1OC | 51 |  |  | 44 | 5.29 | 68 | 72 | 73 |  |  |  |  |  |  |  |  |  |  | 
9 | C=CCn1c(SCC(=O)c2ccccc2)nnc1-c1ccc(OC)cc1 | 53 |  |  | 49 | 5.34 | 63 | 61 | 67 |  |  |  |  |  |  |  |  |  |  | 
10 | COc1ccc2c(c1)c(CC(=O)O)c(C)n2C(=O)c1ccc(Cl)cc1 [INDOMETHACIN] | 67 |  |  | 51 | 63.45 | 74 | 87 | 83 |  |  |  |  |  | Toxic | Toxic | Toxic | Toxic | Toxic | Toxic
11 | COc1ccc(-c2nnc(SCC(=O)c3ccccc3)n2-c2ccccc2)cc1 | 57 |  |  | 52 | 8.74 | 58 | 61 | 68 |  |  |  |  |  |  |  |  |  |  | 
12 | COc1ccc(-c2nnc(SCC(=O)c3ccccc3)n2-c2ccccc2)cc1OC | 57 |  |  | 56 | 9.41 | 59 | 59 | 65 |  |  |  |  |  |  |  |  |  |  | 
13 | C=CCn1c(SC/C(=N\O)c2ccccc2)nnc1-c1ccccc1 | 60 | 0.13 | 0.06 | 58 | 2.3 | 65 | 68 | 77 | 0.16 | 0.22 | 0.17 | 0.1 |  |  |  |  |  |  | 
14 | C=CCn1c(SCC(=O)c2ccccc2)nnc1-c1ccccc1 | 58 |  |  | 43 | 2.44 | 70 | 66 | 66 |  |  |  |  |  |  |  |  |  |  | 
15 | C=CCn1c(SC/C(=N/O)c2ccccc2)nnc1-c1ccc(OC)cc1 | 66 | 0.12 | 0.09 | 61 | 1.14 | 67 | 57 | 76 | 0.15 | 0.15 | 0.14 | 0.12 |  |  |  |  |  |  | 
16 | C=CCn1c(SC/C(=N/O)c2ccccc2)nnc1-c1cc(OC)c(OC)c(OC)c1 | 68 | 0.12 | 0.08 | 61 | 5.52 | 70 | 77 | 73 | 0.13 | 0.17 | 0.17 | 0.1 |  |  |  |  |  |  | 
17 | CCn1c(SCC(=O)c2ccccc2)nnc1-c1cc(OC)c(OC)c(OC)c1 | 41 |  |  | 29 | 3.42 | 49 | 59 | 72 |  |  |  |  |  |  |  |  |  |  | 
18 | O=C(CSc1nnc(-c2ccccc2)n1-c1ccccc1)c1ccccc1 | 60 |  |  | 53 | 9.58 | 64 | 63 | 68 |  |  |  |  |  |  |  |  |  |  | 
